Experimental data taken from PubChem BioAssay.
Results filed as inconclusive are left out.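 Rule for the calls, unless noted: active = growth inhibition above 25% in both replicates, a cutoff set 3 SD above the mean; inconclusive = above 25% in only one replicate; inactive = the rest.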

Key:
[1] = S. cerevisiae growth inhibition in permissive medium (OD615), pilot counter-assay for S. cerevisiae lifespan shortening project, permissive growth control (AID 705); conditions: OD615, 24 h, at 10 µM, stronger effect = higher value
Summary of the method: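 System: Engineered DeaD yeast | Buffer or medium: SC raffinose/galactose permissive medium | Incubation: Cells pre-grown 4 h, then 24 h compound exposure, 30 °C humidified | Measured by: Absorbance (optical density) at 615 nm | Read-out: Reduction in yeast growth (OD615)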

[2] = S. cerevisiae growth inhibition in restrictive medium, OD615, pilot screen, restrictive growth control, yeast lifespan reduction project (AID 706;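 active = growth inhibition above a set limit, 3 SD over mean compound inhibition, in both replicates, cut at about 43% in these data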;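 note: modified DeaD lifespan yeast strain shifted to restrictive glucose medium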); conditions: OD615, 48 h, at 10 µM, stronger effect = higher value
Summary of the method: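 Material: modified S. cerevisiae; Medium: glucose-based CSMM-D restrictive medium; Compound dosing: one concentration, 10 µM final, 0.25% DMSO; Incubation: 48 h compound exposure at 30 °C; Measured by: OD615.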

[3] = doxorubicin toxicity protection in MRP-1 cells – H69AR cells, CellTiter-Glo, duplicate, MRP-1 activator project, pilot screen (AID 807;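 active = viability increase at or above a cutoff of the median across tested compounds plus 3 SD, cut at about 8.5% in these data, passing the limit was not always enough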;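 note: compound pretreatment 18-22 h then 72 h combined with doxorubicin; 0% = doxorubicin alone and 100% = vehicle without doxorubicin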); conditions: H69AR viability with doxorubicin, CellTiter-Glo luminescence; at 10 µM; stronger effect = higher value
[4] = viability of HCT116 without oncogenic beta-catenin – human colon tumor cells, pilot screen (AID 823;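 active = cell viability at or below a set limit in both duplicate runs, the limit being the all-compound median minus 4 SD, cut at about 23% in these data, passing the limit was not always enough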;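 note: 0% = wells killed by 20 µM Hyamine and 100% = untreated DMSO cell wells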); conditions: HCT116 beta-catenin knockout viability, CellTiter-Glo, 60 h; at 10 µM; stronger effect = lower value
[5] = viability of PTEN-null HCT116 cells – cell-based, HCT116 clonal line, CellTiter-Glo, pilot screen (AID 824;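 active = viability at or below 27.92% in each of two runs, the all-compound median minus 4 SD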;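 note: 0% = 20 µM Hyamine control and 100% = vehicle cell control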); conditions: HCT116 PTEN-deleted viability, 60 h, at 10 µM, stronger effect = lower value
[6] = RAM pathway blockade in budding yeast – dse1pr::URA3 reporter, 5-FOA selection, pilot screen (AID 869;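 active = inhibition over a set limit, the all-compound mean plus 3 SD, in both replicate runs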;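 note: 0% = DMSO wells with no growth and 100% = 10 µM 1-NA-PP1 with full growth; RAM network block rescues cells from 5-FOA so hits raise OD615 growth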); conditions: S. cerevisiae dse1pr::URA3 5-FOA growth, OD615, 2 d; at 10 µM; stronger effect = higher value; strain carries analog-sensitive mutant Cbk1 kinase
[7] = RAM signaling pathway blockade in yeast – S. cerevisiae, Pdr1DBD-CYC8 efflux-inhibited sensitized strain, primary screen (AID 1298;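 active = RAM network inhibition above 8.4% in each of two replicates, 3 SD over the compound average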;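 note: 0% = DMSO untreated cells without growth and 100% = 10 µM 1-NA-PP1 full growth; higher means more yeast growth rescued from 5-FOA killing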); conditions: S. cerevisiae cbk1-as DSE1-URA3 strain, 5-FOA growth OD615, 2 d; at 50 µM; stronger effect = higher value

CCCC(=O)Nc1ccc(N2CCCCC2)cc1
inactive: growth inhibition [1] -9.5% | growth inhibition [2] -9.51% | viability increase [3] -2.5% | viability [4] 87.2% | viability [5] 94.4% | inhibition [6] 3.02% | RAM network inhibition [7] 5.92%

Cc1cccc(OCc2nc(C#N)c(N3CC(C)CC(C)C3)o2)c1 (stereo unspecified)
inactive: growth inhibition [1] 0.505% | growth inhibition [2] -2.89% | viability increase [3] 3.8% | viability [4] 63.5% | viability [5] 65.3% | inhibition [6] 1.85% | RAM network inhibition [7] 5.88%

CC(Oc1ccc(Cl)cc1Cl)C(=O)NCCCN1CCOCC1 (stereo unspecified)
inactive: growth inhibition [1] -8.88% | growth inhibition [2] -10.2% | viability increase [3] 0.14% | viability [4] 96% | viability [5] 95% | inhibition [6] -0.36% | RAM network inhibition [7] 0.47%

O=C1CC(C(=O)Nc2nccs2)C(c2ccccc2)O1 (stereo unspecified)
inactive: growth inhibition [1] -4.84% | growth inhibition [2] -14.8% | viability increase [3] -0.76% | viability [4] 107% | viability [5] 99.3% | inhibition [6] 0.94% | RAM network inhibition [7] 0.09%

CCOC(=O)c1sc(N)nc1-c1ccccc1
inactive: growth inhibition [1] -5.04% | growth inhibition [2] 1.07% | viability increase [3] -2.29% | viability [4] 101% | viability [5] 94.5% | inhibition [6] 2.48% | RAM network inhibition [7] -2.06%

CN(C)Cc1cc(C(C)(C)C)c(O)c(C(C)(C)C)c1
inactive: growth inhibition [1] -3.78% | growth inhibition [2] -4.33% | viability increase [3] -2.61% | viability [4] 97.2% | viability [5] 101% | inhibition [6] 0.92% | RAM network inhibition [7] 5.72%

CC(=O)c1ccc(N2CCN(C(=O)c3cc4c(-c5ccccc5F)nn(C)c4s3)CC2)cc1
inactive: growth inhibition [1] 3.9% | growth inhibition [2] 2.33% | viability increase [3] -2.9% | viability [4] 66% | viability [5] 78% | inhibition [6] 2.27% | RAM network inhibition [7] 6.5%

CCOc1cc(N2CCOCC2)c(OCC)cc1NC(=O)c1cc(-c2ccco2)nc2ccccc12
inactive: growth inhibition [1] 1.62% | growth inhibition [2] -4.63% | viability increase [3] -5.6% | viability [4] 65.4% | viability [5] 60.8% | inhibition [6] 0.475% | RAM network inhibition [7] 6.51%

Cc1ccc(-c2nc(CS(=O)(=O)CC(=O)NCCCN3CCN(C)CC3)c(C)o2)cc1
inactive: growth inhibition [1] -9.1% | growth inhibition [2] -15.2% | viability increase [3] 0.53% | viability [4] 89.4% | viability [5] 94.7% | inhibition [6] 1.34% | RAM network inhibition [7] -0.16%

Cc1ccc(N2CC(c3nc4ccccc4n3C)CC2=O)cc1C (stereo unspecified)
inactive: growth inhibition [1] -4.58% | growth inhibition [2] -2.28% | viability increase [3] -1.22% | viability [4] 103% | viability [5] 105% | inhibition [6] 0.94% | RAM network inhibition [7] 3.07%

Cn1cc(SCC(=O)NCC2CCCO2)c2ccccc21 (stereo unspecified)
inactive: growth inhibition [1] -3.53% | growth inhibition [2] 2.04% | viability increase [3] -2.67% | viability [4] 94.9% | viability [5] 93.2% | inhibition [6] 1.21% | RAM network inhibition [7] 0.31%

Cc1occc1-c1nnc(SCCCC(=O)c2ccc(F)cc2)n1C
inactive: growth inhibition [1] -1.02% | growth inhibition [2] 3.81% | viability increase [3] 0.66% | viability [4] 74.4% | viability [5] 87.4% | inhibition [6] 1.5% | RAM network inhibition [7] 6.28%

Cc1ccc(-c2nnc(SCC(=O)Nc3ccccc3F)o2)cc1
inactive: growth inhibition [1] -11.9% | growth inhibition [2] 2.46% | viability increase [3] -0.16% | viability [4] 41.8% | viability [5] 37.8% | inhibition [6] 4.38% | RAM network inhibition [7] 5.9%

Cc1ccc(OCCCN(C)C)c(Br)c1
inactive: growth inhibition [1] -0.99% | growth inhibition [2] -6.73% | viability increase [3] -1.22% | viability [4] 89.1% | viability [5] 87.7% | inhibition [6] 1.03% | RAM network inhibition [7] 2.05%

CCC1CCCCN1C(=O)c1cc2cc(Br)ccc2oc1=O (stereo unspecified)
inactive: growth inhibition [1] -9.03% | growth inhibition [2] -15.9% | viability increase [3] -2.87% | viability [4] 106% | viability [5] 94.8% | inhibition [6] 0.68% | RAM network inhibition [7] 2.89%

CCOC(=O)C1CCN(C(c2ccc(OC)c(OC)c2)c2sc3nc(C)nn3c2O)CC1 (stereo unspecified)
inactive: growth inhibition [1] -3.62% | growth inhibition [2] 9.57% | viability increase [3] -2.25% | viability [4] 95.4% | viability [5] 96.1% | inhibition [6] -0.01% | RAM network inhibition [7] -0.97%

O=C(CN(Cc1ccccc1F)S(=O)(=O)c1ccc(Cl)cc1)NCCCO
inactive: growth inhibition [1] -12.7% | growth inhibition [2] -2.21% | viability increase [3] -2.15% | viability [4] 102% | viability [5] 93.7% | inhibition [6] 0.495% | RAM network inhibition [7] 1.84%

CCOc1cccc(C(=O)Nc2nnc(-c3ccco3)s2)c1
inactive: growth inhibition [1] -7.86% | growth inhibition [2] -7.51% | viability increase [3] -0.2% | viability [4] 103% | viability [5] 104% | inhibition [6] 3.44% | RAM network inhibition [7] 2.28%
